Here are results for eight compounds from ChEMBL document CHEMBL1138278, “Aromatic amide derivatives of 5,6-dimethoxy-2,3-dihydro-1H-inden(-1-yl)acetic acid as anti-inflammatory agents free of ulcerogenic liability” (Bioorg Med Chem Lett, 2007).

Common to all, as to type: functional
For assay [1], the system named is Rattus norvegicus. As to the kind of experiment: Antiinflammatory activity in Wistar rat assessed as inhibition of carrageenan-induced paw edema at 100 mg/kg, after 24 hrs. In a few lines: (§1)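 Male Wistar rats (170 ± 20 g) dosed orally: test agents at 100 mg/kg, reference at 10 mg/kg. One hour later, 0.1 ml of 1% carrageenan injected subplantar into the right hind paw.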

Assay [2] concerns Rattus norvegicus. As to the kind of experiment: Antiinflammatory activity in Wistar rat assessed as inhibition of carrageenan-induced paw edema at 100 mg/kg, after 2 hrs. In a few lines: as §1
Assay [3] deals with Rattus norvegicus. As to the kind of experiment: Antiinflammatory activity in Wistar rat assessed as inhibition of carrageenan-induced paw edema at 100 mg/kg, after 1 hr. Summed up:
as §1

The test system of assay [4] is Rattus norvegicus. As to the kind of experiment: Antiinflammatory activity in Wistar rat assessed as inhibition of carrageenan-induced paw edema at 100 mg/kg, after 4 hrs. Summed up:
as §1

The test system of assay [5] is Rattus norvegicus. As to the kind of experiment: Antiinflammatory activity in Wistar rat assessed as inhibition of carrageenan-induced paw edema at 100 mg/kg, after 6 hrs. In a few lines: as §1
The test system of assay [6] is Rattus norvegicus. In words: Antiinflammatory activity in Wistar rat assessed as inhibition of carrageenan-induced paw edema at 100 mg/kg, after 3 hrs. Summed up: as §1
Assay [7] relates to Mus musculus. In words: Analgesic activity in Swiss Albino mouse assessed as number of acetic acid-induced writhing at 100 mg/kg, po after 1 hr relative to control. In a few lines: (§2)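 Mice dosed orally; one hour later injected i.p. with 1% v/v acetic acid at 0.1 ml/10 g. Writhings counted over 15 min, starting five minutes after injection. Means ± SEM, n = 6; p < 0.05 versus control group.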

For assay [8], the system named is Mus musculus. In words: Analgesic activity in Swiss Albino mouse assessed as inhibition of acetic acid-induced writhing responses at 100 mg/kg, po after 1 hr. In a few lines:
as §2

Take `COc1cc2c(cc1OC)C(CC(=O)Nc1ccccc1C)CC2` (centres undefined): the inhibition in vivo at 100 mg/kg was 23.3% in the assay with Rattus norvegicus [1]; 18% with Rattus norvegicus [2]; 21.9% in the assay with Rattus norvegicus [3]; 25% in the assay with Rattus norvegicus [4]; 25.9% in the assay on Rattus norvegicus [5]; 26.1% with Rattus norvegicus [6]. Also, the inhibition in vivo at 100 mg/kg with Mus musculus [8] worked out at 30%. For the same compound, the Activity in the assay with Mus musculus [7] worked out at 24.3.
On to `COc1ccccc1NC(=O)CC1CCc2cc(OC)c(OC)cc21` (centres undefined), for which the inhibition in vivo at 100 mg/kg in the assay with Rattus norvegicus [1] was 30%; in the assay on Rattus norvegicus [2], 16%; with Rattus norvegicus [3], 28.1%; in the assay on Rattus norvegicus [4] it was 23.4%; with Rattus norvegicus [5], 24.1%; in the assay on Rattus norvegicus [6] it was 21.7%. Further, the inhibition in vivo at 100 mg/kg in the assay on Mus musculus [8] worked out at 24.5%. In the assay with Mus musculus [7], the Activity came to 26.17.
Take `COc1cc2c(cc1OC)C(CC(=O)Nc1ccc(NC(C)=O)cc1)CC2` (centres undefined): the inhibition in vivo at 100 mg/kg in the assay with Rattus norvegicus [1] is 33.3%; in the assay with Rattus norvegicus [2], 18%; with Rattus norvegicus [3], 25%; with Rattus norvegicus [4] it was 22.7%; in the assay on Rattus norvegicus [5] it was 24.1%; in the assay with Rattus norvegicus [6], 23.2%. Further, the inhibition in vivo at 100 mg/kg with Mus musculus [8] worked out at 30.8%. In addition, the Activity in the assay on Mus musculus [7] is listed as 24.
Regarding `COc1cc2c(cc1OC)C(CC(=O)O)CC2` (centres undefined), the inhibition in vivo at 100 mg/kg with Rattus norvegicus [1] came to 26.7%; in the assay with Rattus norvegicus [2] it was 24%; in the assay on Rattus norvegicus [3], 18.8%; in the assay on Rattus norvegicus [4], 23.9%; in the assay with Rattus norvegicus [5] it was 20.4%; in the assay with Rattus norvegicus [6], 27.5%. Also, the inhibition in vivo at 100 mg/kg with Mus musculus [8] was determined as 44%. In the assay on Mus musculus [7], the Activity is listed as 19.41.
Take `COc1cc2c(cc1OC)C(CC(=O)Nc1ccccn1)CC2` (centres undefined): the inhibition in vivo at 100 mg/kg with Rattus norvegicus [1] was found to be 33.3%; with Rattus norvegicus [2] it was 32%; in the assay on Rattus norvegicus [3], 25%; with Rattus norvegicus [4], 29.7%; in the assay with Rattus norvegicus [5] it was 29.6%; in the assay with Rattus norvegicus [6] it was 30.4%. In addition, the inhibition in vivo at 100 mg/kg in the assay on Mus musculus [8] came to 48%. For the same compound, in the assay with Mus musculus [7], the Activity is 18.
On to `COc1cc2c(cc1OC)C(CC(=O)Nc1cccnc1)CC2` (centres undefined), for which the inhibition in vivo at 100 mg/kg in the assay on Rattus norvegicus [1] came out at 36.7%; in the assay on Rattus norvegicus [2] it was 30%; in the assay on Rattus norvegicus [3] it was 25%; in the assay on Rattus norvegicus [4], 34.4%; in the assay on Rattus norvegicus [5] it was 35.2%; in the assay with Rattus norvegicus [6], 33.3%. Further, the inhibition in vivo at 100 mg/kg in the assay with Mus musculus [8] came out at 70.7%. Also, the Activity with Mus musculus [7] came out at 10.17.
As to `COc1cc2c(cc1OC)C(CC(=O)Nc1ccc(Br)cc1)CC2` (centres undefined), the inhibition in vivo at 100 mg/kg amounted to 66.7% in the assay with Rattus norvegicus [1]; 40% with Rattus norvegicus [2]; 50% in the assay on Rattus norvegicus [3]; 40.6% in the assay with Rattus norvegicus [4]; 46.3% in the assay on Rattus norvegicus [5]; 43.5% with Rattus norvegicus [6]. Besides, the inhibition in vivo at 100 mg/kg with Mus musculus [8] amounted to 37.5%. Also, the Activity in the assay on Mus musculus [7] amounted to 21.67.
Turning to `COc1cc2c(cc1OC)C(CC(=O)Nc1ccccc1)CC2` (centres undefined), the inhibition in vivo at 100 mg/kg in the assay on Rattus norvegicus [1] stood at 30%; with Rattus norvegicus [2] it was 32%; with Rattus norvegicus [3] it was 31.2%; with Rattus norvegicus [4] it was 37.5%; in the assay with Rattus norvegicus [5], 38.9%; with Rattus norvegicus [6] it was 36.2%. Further, the inhibition in vivo at 100 mg/kg with Mus musculus [8] is 42.8%. The Activity with Mus musculus [7] was 19.83.
